We go through three compounds from ChEMBL document CHEMBL4346653, “A2B Adenosine Receptor Antagonists with Picomolar Potency” (J Med Chem, 2019).

Assay [1] addresses T1, Adenosine receptor A3 (Homo sapiens, UniProt P0DMS8).
T1 sequence (P0DMS8 whole entry): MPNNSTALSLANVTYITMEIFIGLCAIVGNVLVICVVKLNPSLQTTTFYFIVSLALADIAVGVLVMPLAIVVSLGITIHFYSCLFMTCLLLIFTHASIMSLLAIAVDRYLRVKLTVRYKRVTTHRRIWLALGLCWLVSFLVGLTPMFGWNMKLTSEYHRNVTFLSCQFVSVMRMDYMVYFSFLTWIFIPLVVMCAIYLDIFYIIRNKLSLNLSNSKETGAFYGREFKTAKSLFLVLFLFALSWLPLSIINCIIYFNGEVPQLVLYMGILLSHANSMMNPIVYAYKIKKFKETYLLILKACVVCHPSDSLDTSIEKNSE
Kind of assay: Displacement of [3H]MRE3008-F20 from recombinant human A3 adenosine receptor expressed in CHO cell membranes measured after 120 mins by topcount scintillation counting method.

Assay [2] addresses T2, Adenosine receptor A1 (Homo sapiens, UniProt P30542).
T2 sequence (P30542 whole entry): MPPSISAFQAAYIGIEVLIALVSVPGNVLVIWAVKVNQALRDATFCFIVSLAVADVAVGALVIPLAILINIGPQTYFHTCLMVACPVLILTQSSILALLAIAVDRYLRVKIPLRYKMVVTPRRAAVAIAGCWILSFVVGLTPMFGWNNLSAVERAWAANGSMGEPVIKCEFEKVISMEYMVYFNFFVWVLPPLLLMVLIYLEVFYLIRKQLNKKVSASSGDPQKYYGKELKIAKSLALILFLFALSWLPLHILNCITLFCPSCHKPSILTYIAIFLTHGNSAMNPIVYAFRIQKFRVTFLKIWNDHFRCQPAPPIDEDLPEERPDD
Kind of assay: Displacement of [3H]DPCPX from recombinant human A1 adenosine receptor expressed in CHO cell membranes measured after 120 mins by topcount scintillation counting method. In general terms: Loss of bound radioactivity is the signal in a displacement assay; it reports binding, not function.

The target in assay [3] is T3, Adenosine receptor A2b (Homo sapiens, UniProt P29275).
T3 sequence (P29275 whole entry): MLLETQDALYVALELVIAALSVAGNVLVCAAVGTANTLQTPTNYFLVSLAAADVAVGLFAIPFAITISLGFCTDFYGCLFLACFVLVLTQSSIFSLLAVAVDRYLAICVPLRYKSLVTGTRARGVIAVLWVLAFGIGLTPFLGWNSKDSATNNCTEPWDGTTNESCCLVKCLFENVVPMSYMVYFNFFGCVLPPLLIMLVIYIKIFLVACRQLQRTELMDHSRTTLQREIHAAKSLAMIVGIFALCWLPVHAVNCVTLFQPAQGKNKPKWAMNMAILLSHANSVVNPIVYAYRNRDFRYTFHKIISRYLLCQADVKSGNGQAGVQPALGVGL
Kind of assay: Displacement of [3H]DPCPX from recombinant human A2B adenosine receptor expressed in HEK293 cell membranes measured after 60 mins by topcount scintillation counting method.

The target in assay [4] is T4, Adenosine receptor A2a (Homo sapiens, UniProt P29274). Kind of assay: Displacement of [3H]ZM241385 from recombinant human A2A adenosine receptor expressed in CHO cell membranes measured after 60 mins by topcount scintillation counting method.
T4 sequence (P29274 whole entry): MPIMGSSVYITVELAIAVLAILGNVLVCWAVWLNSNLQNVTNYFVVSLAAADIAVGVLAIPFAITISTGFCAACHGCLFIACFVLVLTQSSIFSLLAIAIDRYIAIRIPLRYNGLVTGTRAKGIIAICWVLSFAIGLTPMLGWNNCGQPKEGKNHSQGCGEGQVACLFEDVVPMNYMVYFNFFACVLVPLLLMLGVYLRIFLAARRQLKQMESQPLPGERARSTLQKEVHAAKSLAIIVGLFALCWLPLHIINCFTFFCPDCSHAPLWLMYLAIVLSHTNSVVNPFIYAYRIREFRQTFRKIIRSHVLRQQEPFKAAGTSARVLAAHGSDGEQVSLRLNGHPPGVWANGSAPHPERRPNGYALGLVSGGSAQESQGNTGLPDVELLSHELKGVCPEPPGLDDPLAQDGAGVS
The target of assay [5] is T1, Adenosine receptor A3. Briefly: Displacement of [3H]PSB-11 from recombinant human A3 adenosine receptor expressed in CHO cell membranes measured after 45 mins in presence of adenosine deaminase by liquid scintillation counting method. The gist of the method: (§1)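 Competition binding on membranes of cells recombinantly expressing the human receptor (CHO or HEK cells), with tritiated radioligand per subtype: [3H]PSB-603 for A2B, [3H]MSX-2 for A2A, [3H]CCPA for A1, [3H]PSB-11 for A3. Ki ± SEM from n = 3, some from extrapolated curves. Weak binders are reported as % inhibition of radioligand binding at 1 μM.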

Assay [6] addresses T2, Adenosine receptor A1. Briefly: Displacement of [3H]CCPA from recombinant human A1 adenosine receptor expressed in CHO cell membranes measured after 90 mins in presence of adenosine deaminase by liquid scintillation counting method. Summed up:
as §1

For assay [7], the species on record is Homo sapiens. Briefly: Selectivity index, ratio of Ki for displacement of [3H]PSB-11 from recombinant human A3 adenosine receptor expressed in CHO cell membranes to Ki for displacement of [3H]PSB-603 from recombinant human A2B adenosine receptor expressed in CHO cell membranes.
Assay [8] deals with T3, Adenosine receptor A2b. Briefly: Displacement of [3H]PSB-603 from recombinant human A2B adenosine receptor expressed in CHO cell membranes measured after 75 mins in presence of adenosine deaminase by liquid scintillation counting method. Summed up:
as §1

For assay [9], the species on record is Homo sapiens. Kind of assay: Selectivity index, ratio of Ki for displacement of [3H]CCPA from recombinant human A1 adenosine receptor expressed in CHO cell membranes to Ki for displacement of [3H]PSB-603 from recombinant human A2B adenosine receptor expressed in CHO cell membranes.
Assay [10] concerns the target T5, Adenosine receptor A3 (Homo sapiens) (UniProt P0DMS8).
T5 sequence (whole entry): T1 sequence (P0DMS8 whole entry)
Kind of assay: Displacement of [3H]PSB-11 from recombinant human A3 adenosine receptor expressed in CHO cell membranes at 1 uM measured after 45 mins in presence of adenosine deaminase by liquid scintillation counting method relative to control. The gist of the method:
(§2)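 Single-point competition binding at human AR subtype membranes, each against its own tritiated radioligand. The test compound is given at 1 μM, and the result is reported as percent inhibition of radioligand binding. The radioligand-specific footnotes give n = 3.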

Assay [11] addresses T6, Adenosine receptor A1 (Homo sapiens) (UniProt P30542).
T6 sequence (whole entry): T2 sequence (P30542 whole entry)
Kind of assay: Displacement of [3H]CCPA from recombinant human A1 adenosine receptor expressed in CHO cell membranes at 1 uM measured after 90 mins in presence of adenosine deaminase by liquid scintillation counting method relative to control. Summed up: as §2

The species named for assay [12] is Homo sapiens. Briefly: Selectivity index, ratio of Ki for displacement of [3H]MSX-2 from recombinant human A2A adenosine receptor expressed in CHO cell membranes to Ki for displacement of [3H]PSB-603 from recombinant human A2B adenosine receptor expressed in CHO cell membranes.
For assay [13], the target named is T4, Adenosine receptor A2a. Kind of assay: Displacement of [3H]MSX-2 from recombinant human A2A adenosine receptor expressed in CHO cell membranes at 1 uM measured after 30 mins in presence of adenosine deaminase by liquid scintillation counting method relative to control. The gist of the method:
as §2

In assay [14] the target is T4, Adenosine receptor A2a. Briefly: Displacement of [3H]MSX-2 from recombinant human A2A adenosine receptor expressed in CHO cell membranes measured after 30 mins in presence of adenosine deaminase by liquid scintillation counting method. The gist of the method: as §1
Assay [15] concerns the target Adenosine receptor A2a (Mus musculus, UniProt Q60613). Briefly: Displacement of [3H]MSX-2 from recombinant mouse A2A adenosine receptor expressed in CHO cell membranes measured after 60 mins by liquid scintillation counting method.
Assay [16] addresses T7, Adenosine receptor A3 (Mus musculus, UniProt Q61618).
T7 sequence (Q61618 whole entry): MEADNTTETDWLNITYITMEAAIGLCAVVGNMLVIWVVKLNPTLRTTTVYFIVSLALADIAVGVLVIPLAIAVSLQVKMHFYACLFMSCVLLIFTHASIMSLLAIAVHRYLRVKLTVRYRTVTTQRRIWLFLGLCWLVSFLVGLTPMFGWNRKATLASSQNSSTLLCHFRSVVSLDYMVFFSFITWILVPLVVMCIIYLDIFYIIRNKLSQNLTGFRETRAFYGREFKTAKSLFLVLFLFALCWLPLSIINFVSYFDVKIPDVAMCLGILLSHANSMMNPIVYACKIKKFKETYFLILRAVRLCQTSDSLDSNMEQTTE
Briefly: Displacement of [3H]NECA from recombinant mouse A3 adenosine receptor expressed in CHO cell membranes measured after 180 mins by liquid scintillation counting method.

The target in assay [17] is T8, Adenosine receptor A3 (Rattus norvegicus, UniProt P28647).
T8 sequence (P28647 whole entry): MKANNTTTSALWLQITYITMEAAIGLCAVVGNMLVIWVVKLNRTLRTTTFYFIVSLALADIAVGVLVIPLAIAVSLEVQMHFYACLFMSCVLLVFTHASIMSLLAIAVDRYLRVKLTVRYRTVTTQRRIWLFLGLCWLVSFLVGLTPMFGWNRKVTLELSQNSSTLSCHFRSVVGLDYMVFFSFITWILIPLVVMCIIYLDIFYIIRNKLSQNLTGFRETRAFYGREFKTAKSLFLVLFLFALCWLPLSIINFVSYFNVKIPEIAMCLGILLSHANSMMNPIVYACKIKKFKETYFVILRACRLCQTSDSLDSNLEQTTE
Briefly: Binding affinity to rat A3 adenosine receptor.

Assay [18] addresses T9, Adenosine receptor A2b (Mus musculus, UniProt Q60614).
T9 sequence (Q60614 whole entry): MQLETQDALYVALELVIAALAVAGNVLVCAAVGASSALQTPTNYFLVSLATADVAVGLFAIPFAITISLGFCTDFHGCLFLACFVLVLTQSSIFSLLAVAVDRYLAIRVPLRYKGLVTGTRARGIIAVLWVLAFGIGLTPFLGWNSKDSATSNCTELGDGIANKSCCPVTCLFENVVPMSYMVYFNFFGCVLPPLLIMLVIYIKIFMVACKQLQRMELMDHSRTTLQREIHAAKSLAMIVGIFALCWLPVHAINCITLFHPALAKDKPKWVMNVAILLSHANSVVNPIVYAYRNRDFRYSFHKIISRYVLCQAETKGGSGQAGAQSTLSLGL
Kind of assay: Displacement of [3H]PSB-603 from recombinant mouse A2B adenosine receptor expressed in CHO cell membranes measured after 75 mins by liquid scintillation counting method.

For assay [19], the target named is T10, Adenosine receptor A1 (Mus musculus, UniProt Q60612).
T10 sequence (Q60612 whole entry): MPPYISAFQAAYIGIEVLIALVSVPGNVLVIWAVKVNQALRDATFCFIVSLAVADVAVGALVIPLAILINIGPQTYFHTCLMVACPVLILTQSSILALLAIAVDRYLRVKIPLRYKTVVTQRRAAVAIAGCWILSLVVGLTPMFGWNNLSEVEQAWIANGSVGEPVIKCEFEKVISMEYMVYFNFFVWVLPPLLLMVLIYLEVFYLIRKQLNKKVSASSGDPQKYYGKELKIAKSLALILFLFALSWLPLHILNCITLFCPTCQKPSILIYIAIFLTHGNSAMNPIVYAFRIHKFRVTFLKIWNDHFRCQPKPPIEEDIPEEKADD
Kind of assay: Displacement of [3H]CCPA from recombinant mouse A1 adenosine receptor expressed in CHO cell membranes measured after 60 mins by liquid scintillation counting method.

Adenosine receptor A2a (Mus musculus, UniProt Q60613), sequence (Q60613 whole entry): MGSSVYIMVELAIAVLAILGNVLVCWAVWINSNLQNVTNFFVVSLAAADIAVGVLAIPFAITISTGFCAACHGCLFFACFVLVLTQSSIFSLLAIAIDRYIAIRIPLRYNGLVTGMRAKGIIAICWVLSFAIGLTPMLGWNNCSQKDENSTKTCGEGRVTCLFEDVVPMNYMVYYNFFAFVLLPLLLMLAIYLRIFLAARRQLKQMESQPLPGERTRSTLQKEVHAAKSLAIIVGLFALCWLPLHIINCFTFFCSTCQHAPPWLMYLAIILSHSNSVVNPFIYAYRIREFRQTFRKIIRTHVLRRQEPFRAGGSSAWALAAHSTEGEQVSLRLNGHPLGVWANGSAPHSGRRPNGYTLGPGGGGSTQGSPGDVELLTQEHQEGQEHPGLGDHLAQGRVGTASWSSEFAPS

`O=C(Nc1nc2nn(CCCc3ccccc3)cc2c2nc(-c3ccco3)nn12)c1cccc2ccccc12`: the inhibition constant (Ki) (commonly a measure of affinity in units of concentration, obtained from inhibition or displacement) in assay [1] was 300 nM; in [2] it was 1100 nM; in assay [3], 20 nM; in assay [4], 800 nM.

With `CCCn1c(=O)[nH]c2nc(-c3ccc(S(=O)(=O)N4CCN(C(C)c5ccccc5)CC4)cc3)[nH]c2c1=O` (centres undefined), the Ki is more than 1000 nM in assay [5], not below 1000 nM in assay [6], 8.34 nM in assay [8] and not below 1000 nM in assay [14]. The Ratio Ki in assay [7], in assay [9] and in assay [12] was more than 120 in each case. Further, the figures for the inhibition in assay [10], in [11] and in assay [13] were 0%, 42% and 42%, respectively.

As for `CCCn1c(=O)c2[nH]c(-c3ccc(OCC(=O)Nc4ccc(C#N)cc4)cc3)nc2n(CCC)c1=O`, the Ki is more than 10000 nM in assay [15]; more than 10000 nM in assay [16]; more than 10000 nM in assay [17]; 3.12 nM in [18]; 1.45 nM in assay [19].
